pIC50: −log10 of the molar value.
Legend:
[1] = Plasma concentration in athymic mouse plasma xenografted with human PC3 cells at 100 mg/kg, po after 4 hrs; assay type: ADME, organism-based, PC-3; set-up: dose 100 mg/kg, route oral
Mus musculus [2] = test: In vivo inhibition of mTORC2-mediated phosphorylation of AKT at […] in human PC3 cells xenografted into athymic nude mouse at 100 mg/kg, po after 32 hrs by Western blotting analysis relative to control; assay type: functional; settings: PC-3, 32 h
Method in brief: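 Human PC-3 cells were implanted subcutaneously into the hindflank of male nude mice aged 5−8 weeks, at 3 × 10^6 cells (passages 10−14, >95% viability) in ice-cold HBSS. At a tumor size of 200−500 mg, mice got one oral 100 mg/kg dose. Tumors were taken at 1, 4, 8, 16, 24 and 32 h. Lysates (n = 5 per group) were pooled, and phospho-AKT (T308) was read by Western blot, normalized to α-tubulin.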

[3] = biological target: Mast/stem cell growth factor receptor Kit (Homo sapiens, UniProt P10721); test: Inhibition of KIT (unknown origin)
[4] = Metabolic stability in mouse liver microsomes after 30 mins; assay type: ADME, Microsome; settings: read-out: Stability
[5] = Drug uptake in tumor of athymic mouse xenografted with human PC3 cells at 100 mg/kg, po after 1 hr; assay type: ADME, organism-based, Neoplasm, PC-3; set-up: dose 100 mg/kg, route oral; settings: read-out: Drug uptake
Method in brief: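 PC-3 cells (3 × 10⁶, passages 10–14, in ice-cold HBSS) were implanted sc in 5–8 week old male nude mice. Tumors of 200–500 mg received a single oral 100 mg/kg dose. Plasma and tumor were collected at 1, 4, 8, 16, 24 and 32 h and homogenized in buffer. Lysates were pooled per group (n = 5), and phospho-proteins were measured by Western blot normalized to α-tubulin.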

[6] = AUC (0 to infinity) in athymic nude mouse at 10 mg/kg, po; assay type: ADME, organism-based; set-up: dose 10 mg/kg, route oral, time infinity; settings: plasma
Method in brief: (§1)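 Single-dose PK: female athymic nude mice (10 mg/kg), female CD rats and male beagle dogs (3 mg/kg), male cynomolgus monkeys (3 mg/kg), given iv and by oral gavage. Solution in EPW (5% ethanol/45% PEG400/water), with 1:2 HCl (m/m) for mouse, rat and dog and 1:1.5 HCl (m/m) for monkey. Plasma levels followed over 24 h.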

[7] = Volume of distribution at steady state in CD rat at 3 mg/kg, iv; assay type: ADME, organism-based; set-up: dose 3 mg/kg, route intravenous; settings: in vivo, read-out: Vdss
Mus musculus [8] = test: In vivo inhibition of mTORC1-mediated phosphorylation of 4EBP1 at ([…]) in human PC3 cells xenografted into athymic nude mouse at 100 mg/kg, po after 8 hrs by Western blotting analysis relative to control; assay type: functional; settings: PC-3, 8 h
Method in brief: (§2)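 PC-3 cells grown in DMEM with 20% FBS were implanted subcutaneously at 3 × 10^6 cells in ice-cold HBSS into the hindflank of 5−8 week old male nude mice. At tumor size 200−500 mg, mice received a single oral dose of 100 mg/kg. Plasma and tumors were collected at 1, 4, 8, 16, 24 and 32 h. Tumor lysates from each group (n = 5) were pooled. Phospho-proteins were quantified by Western blot and normalized to α-tubulin.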

CDK3/cyclin E = CDK3/cyclin E (Homo sapiens, UniProt O96020+P24864+Q00526); test: Inhibition of CDK3/Cyclin E (unknown origin); assay type: protein-complex assay
Mus musculus [9] = test: In vivo inhibition of mTORC1-mediated phosphorylation of pS6 at (serine 240/244) in human PC3 cells xenografted into athymic nude mouse at 100 mg/kg, po after 1 hr by Western blotting analysis relative to control; assay type: functional; settings: PC-3, 1 h; method in brief: as §2
Mus musculus [10] = test: Toxicity in athymic nude mouse assessed as body weight gain at 50 mg/kg, po relative to control; assay type: organism-based; set-up: dose 50 mg/kg, route oral; settings: in vivo
Mus musculus [11] = test: In vivo inhibition of mTORC2-mediated phosphorylation of AKT at […] in human MCF7 cells xenografted into athymic nude mouse at 100 mg/kg, po after 32 hrs by Western blotting analysis relative to control; assay type: functional; settings: MCF7, 32 h
Method in brief: (§3)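 MCF-7 cells (DMEM, 10% FBS) were implanted subcutaneously at 5 × 10^6 cells in 50% cold HBSS/50% growth-factor-reduced matrigel into the hindflank of 5−8 week old female nude mice. At tumor size 40−150 mg, mice received a single oral dose of 100 mg/kg. Tumor lysates were pooled per group. Phospho-AKT (S473, T308), p70S6K (T389), S6 (S240/244) and 4E-BP1 (T37/46) were measured by Western blot normalized to α-tubulin.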

[12] = Drug uptake in tumor of athymic mouse xenografted with human MCF7 cells at 100 mg/kg, po after 8 hrs; assay type: ADME, organism-based, Neoplasm; set-up: dose 100 mg/kg, route oral; settings: read-out: Drug uptake
Mus musculus [13] = test: In vivo inhibition of mTORC2-mediated phosphorylation of AKT at serine 473 in human MCF7 cells xenografted into athymic nude mouse at 100 mg/kg, po after 24 hrs by Western blotting analysis relative to control; assay type: functional; settings: MCF7, 24 h; method in brief: as §3
[14] = biological target: Dual specificity mitogen-activated protein kinase kinase 1 (Homo sapiens, UniProt Q02750); test: Inhibition of MEK1 (unknown origin)
Mus musculus [15] = test: In vivo inhibition of mTORC1-mediated phosphorylation of p70S6K at […] in human PC3 cells xenografted into athymic nude mouse at 100 mg/kg, po after 32 hrs by Western blotting analysis relative to control; assay type: functional; settings: PC-3, 32 h; method in brief: as §2
Mus musculus [16] = test: In vivo inhibition of mTORC1-mediated phosphorylation of 4EBP1 at ([…]) in human PC3 cells xenografted into athymic nude mouse at 100 mg/kg, po after 4 hrs by Western blotting analysis relative to control; assay type: functional; settings: PC-3, 4 h; method in brief: as §2
Mus musculus [17] = test: In vivo inhibition of mTORC2-mediated phosphorylation of AKT at serine 473 in human MCF7 cells xenografted into athymic nude mouse at 100 mg/kg, po after 4 hrs by Western blotting analysis relative to control; assay type: functional; settings: MCF7, 4 h; method in brief: as §3
[18] = Tmax in athymic nude mouse at 10 mg/kg, po; assay type: ADME, organism-based; set-up: dose 10 mg/kg, route oral; settings: in vivo
Mus musculus [19] = test: In vivo inhibition of mTORC1-mediated phosphorylation of 4EBP1 at ([…]) in human MCF7 cells xenografted into athymic nude mouse at 100 mg/kg, po after 4 hrs by Western blotting analysis relative to control; assay type: functional; settings: MCF7, 4 h; method in brief: as §3
[20] = AUC (0 to infinity) in cynomolgus monkey at 3 mg/kg, iv; assay type: ADME, organism-based, Macaca fascicularis; set-up: time infinity, dose 3 mg/kg, route intravenous; settings: plasma; method in brief: as §1
[21] = biological target: Serine/threonine-protein kinase pim-1 (Homo sapiens, UniProt P11309); test: Inhibition of PIM1 (unknown origin)
Mus musculus [22] = test: In vivo inhibition of mTORC1-mediated phosphorylation of pS6 at (serine 240/244) in human MCF7 cells xenografted into athymic nude mouse at 100 mg/kg, po after 32 hrs by Western blotting analysis relative to control; assay type: functional; settings: MCF7, 32 h; method in brief: as §3
[23] = biological target: ALK tyrosine kinase receptor (Homo sapiens, UniProt Q9UM73); test: Inhibition of ALK (unknown origin)
Mus musculus [24] = test: In vivo inhibition of mTORC2-mediated phosphorylation of AKT at serine 473 in human PC3 cells xenografted into athymic nude mouse at 100 mg/kg, po after 4 hrs by Western blotting analysis relative to control; assay type: functional; settings: PC-3, 4 h; method in brief: as §2
Mus musculus [25] = test: In vivo inhibition of mTORC1-mediated phosphorylation of p70S6K at […] in human MCF7 cells xenografted into athymic nude mouse at 100 mg/kg, po after 32 hrs by Western blotting analysis relative to control; assay type: functional; settings: MCF7, 32 h; method in brief: as §3

Sequence of Mast/stem cell growth factor receptor Kit (P10721 whole entry): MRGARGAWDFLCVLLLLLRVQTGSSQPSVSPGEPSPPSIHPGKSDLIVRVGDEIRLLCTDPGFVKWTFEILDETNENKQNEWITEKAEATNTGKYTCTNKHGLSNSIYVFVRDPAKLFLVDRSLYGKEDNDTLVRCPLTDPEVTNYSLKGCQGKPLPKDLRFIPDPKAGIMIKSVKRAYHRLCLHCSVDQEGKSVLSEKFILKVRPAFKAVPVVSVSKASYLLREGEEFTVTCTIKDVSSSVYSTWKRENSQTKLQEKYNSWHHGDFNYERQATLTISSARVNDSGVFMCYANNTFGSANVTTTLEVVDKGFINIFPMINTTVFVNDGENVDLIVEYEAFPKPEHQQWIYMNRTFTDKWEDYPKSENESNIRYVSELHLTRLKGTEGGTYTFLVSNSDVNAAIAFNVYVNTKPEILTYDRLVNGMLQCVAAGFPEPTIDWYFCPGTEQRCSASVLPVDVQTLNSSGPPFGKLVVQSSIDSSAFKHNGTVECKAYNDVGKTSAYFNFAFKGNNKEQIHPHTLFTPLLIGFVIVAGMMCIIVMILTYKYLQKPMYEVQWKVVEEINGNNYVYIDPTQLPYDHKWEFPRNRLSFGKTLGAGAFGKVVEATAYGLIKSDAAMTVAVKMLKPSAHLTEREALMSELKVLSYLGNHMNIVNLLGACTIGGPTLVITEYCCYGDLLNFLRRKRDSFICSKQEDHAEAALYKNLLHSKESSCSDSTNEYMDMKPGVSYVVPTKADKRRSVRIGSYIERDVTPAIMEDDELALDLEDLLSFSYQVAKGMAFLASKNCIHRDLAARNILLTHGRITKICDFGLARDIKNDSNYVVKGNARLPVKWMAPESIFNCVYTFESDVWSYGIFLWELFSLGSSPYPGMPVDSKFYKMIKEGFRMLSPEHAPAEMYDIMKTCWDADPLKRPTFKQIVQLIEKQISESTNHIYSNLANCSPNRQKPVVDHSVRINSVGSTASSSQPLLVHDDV
Sequence of Serine/threonine-protein kinase pim-1 (P11309 whole entry): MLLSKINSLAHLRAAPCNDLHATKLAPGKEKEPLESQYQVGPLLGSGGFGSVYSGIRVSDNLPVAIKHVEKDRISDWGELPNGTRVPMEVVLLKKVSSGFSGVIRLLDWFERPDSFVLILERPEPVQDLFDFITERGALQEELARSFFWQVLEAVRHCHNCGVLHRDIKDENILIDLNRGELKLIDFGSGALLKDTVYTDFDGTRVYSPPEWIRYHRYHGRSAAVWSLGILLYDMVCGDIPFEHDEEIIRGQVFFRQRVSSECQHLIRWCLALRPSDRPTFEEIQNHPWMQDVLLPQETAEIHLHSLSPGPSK
Sequence of Dual specificity mitogen-activated protein kinase kinase 1 (Q02750 whole entry): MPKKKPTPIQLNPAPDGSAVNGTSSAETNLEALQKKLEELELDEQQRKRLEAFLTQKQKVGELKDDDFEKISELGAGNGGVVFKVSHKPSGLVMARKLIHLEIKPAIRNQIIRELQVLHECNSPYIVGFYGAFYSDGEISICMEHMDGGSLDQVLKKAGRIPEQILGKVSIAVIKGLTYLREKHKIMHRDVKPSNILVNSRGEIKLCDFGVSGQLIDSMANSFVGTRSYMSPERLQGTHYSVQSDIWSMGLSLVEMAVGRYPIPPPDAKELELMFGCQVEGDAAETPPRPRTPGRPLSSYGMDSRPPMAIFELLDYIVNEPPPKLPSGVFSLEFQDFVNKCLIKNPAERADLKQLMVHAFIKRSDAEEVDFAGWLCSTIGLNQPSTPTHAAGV
Sequence of ALK tyrosine kinase receptor (Q9UM73 whole entry): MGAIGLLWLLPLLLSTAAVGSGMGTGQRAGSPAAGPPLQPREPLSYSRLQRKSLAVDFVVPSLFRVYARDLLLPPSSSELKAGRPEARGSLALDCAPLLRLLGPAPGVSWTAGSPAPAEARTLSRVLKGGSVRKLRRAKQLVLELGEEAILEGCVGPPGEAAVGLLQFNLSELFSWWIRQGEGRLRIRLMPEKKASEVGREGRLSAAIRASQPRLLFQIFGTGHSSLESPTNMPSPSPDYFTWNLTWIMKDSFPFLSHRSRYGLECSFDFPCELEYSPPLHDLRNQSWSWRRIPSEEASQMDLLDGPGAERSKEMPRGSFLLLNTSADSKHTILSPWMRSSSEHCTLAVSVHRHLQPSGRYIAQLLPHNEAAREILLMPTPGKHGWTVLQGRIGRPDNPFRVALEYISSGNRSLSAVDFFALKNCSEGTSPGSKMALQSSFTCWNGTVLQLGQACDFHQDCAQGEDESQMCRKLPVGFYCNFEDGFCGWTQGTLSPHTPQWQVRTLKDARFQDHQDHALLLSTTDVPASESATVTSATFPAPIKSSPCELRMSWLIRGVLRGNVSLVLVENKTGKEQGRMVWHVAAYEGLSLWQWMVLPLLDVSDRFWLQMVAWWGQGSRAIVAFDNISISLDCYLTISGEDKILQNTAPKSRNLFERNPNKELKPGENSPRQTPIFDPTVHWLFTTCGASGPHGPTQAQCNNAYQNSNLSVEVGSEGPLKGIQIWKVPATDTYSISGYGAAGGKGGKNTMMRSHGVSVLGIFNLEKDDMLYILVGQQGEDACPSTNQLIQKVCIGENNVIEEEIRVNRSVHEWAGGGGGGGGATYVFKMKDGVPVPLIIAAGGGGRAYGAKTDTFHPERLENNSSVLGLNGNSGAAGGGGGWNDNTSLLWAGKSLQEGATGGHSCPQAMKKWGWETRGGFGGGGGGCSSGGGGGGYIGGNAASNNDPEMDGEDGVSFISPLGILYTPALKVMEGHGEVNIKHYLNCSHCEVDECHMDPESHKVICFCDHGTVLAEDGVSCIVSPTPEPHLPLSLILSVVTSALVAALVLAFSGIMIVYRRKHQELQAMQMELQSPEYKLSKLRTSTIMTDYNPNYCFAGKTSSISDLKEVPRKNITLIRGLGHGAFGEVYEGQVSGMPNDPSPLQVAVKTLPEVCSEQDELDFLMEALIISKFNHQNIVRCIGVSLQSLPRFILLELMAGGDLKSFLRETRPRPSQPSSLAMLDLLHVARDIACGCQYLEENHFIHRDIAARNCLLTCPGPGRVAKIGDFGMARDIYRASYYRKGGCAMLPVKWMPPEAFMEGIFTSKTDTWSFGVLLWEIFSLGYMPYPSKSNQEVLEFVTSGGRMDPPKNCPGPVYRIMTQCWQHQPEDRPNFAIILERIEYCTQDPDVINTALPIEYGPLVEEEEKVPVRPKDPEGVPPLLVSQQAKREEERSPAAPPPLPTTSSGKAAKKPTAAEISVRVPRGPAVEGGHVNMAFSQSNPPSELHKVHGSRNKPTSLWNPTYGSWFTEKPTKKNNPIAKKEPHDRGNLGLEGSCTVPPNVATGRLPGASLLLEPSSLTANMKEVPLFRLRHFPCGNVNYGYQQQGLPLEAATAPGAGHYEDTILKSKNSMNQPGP
Sequence of CDK3/cyclin E (P24864 whole entry): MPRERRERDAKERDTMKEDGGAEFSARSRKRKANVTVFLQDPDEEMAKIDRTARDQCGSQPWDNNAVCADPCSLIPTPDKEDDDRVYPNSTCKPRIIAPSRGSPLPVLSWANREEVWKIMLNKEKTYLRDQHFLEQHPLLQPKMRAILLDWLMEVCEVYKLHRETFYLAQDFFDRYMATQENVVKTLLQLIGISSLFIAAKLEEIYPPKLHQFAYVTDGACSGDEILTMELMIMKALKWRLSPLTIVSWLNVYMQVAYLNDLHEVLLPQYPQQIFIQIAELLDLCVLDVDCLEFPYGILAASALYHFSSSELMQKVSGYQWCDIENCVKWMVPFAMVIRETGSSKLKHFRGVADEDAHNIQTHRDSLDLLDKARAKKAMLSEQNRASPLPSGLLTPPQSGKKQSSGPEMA
Sequence of CDK3/cyclin E (O96020 whole entry): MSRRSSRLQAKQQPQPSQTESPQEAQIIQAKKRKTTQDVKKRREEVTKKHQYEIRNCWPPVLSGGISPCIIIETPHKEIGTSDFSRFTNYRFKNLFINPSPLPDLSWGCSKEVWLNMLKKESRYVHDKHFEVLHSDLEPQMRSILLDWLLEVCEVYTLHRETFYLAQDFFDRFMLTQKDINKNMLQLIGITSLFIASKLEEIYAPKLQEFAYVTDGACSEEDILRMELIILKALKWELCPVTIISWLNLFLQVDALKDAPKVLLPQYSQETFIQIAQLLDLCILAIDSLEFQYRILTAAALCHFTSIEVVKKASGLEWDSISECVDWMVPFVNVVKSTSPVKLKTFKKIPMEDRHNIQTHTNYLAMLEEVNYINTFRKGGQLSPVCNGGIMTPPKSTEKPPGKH
Sequence of CDK3/cyclin E (Q00526 whole entry): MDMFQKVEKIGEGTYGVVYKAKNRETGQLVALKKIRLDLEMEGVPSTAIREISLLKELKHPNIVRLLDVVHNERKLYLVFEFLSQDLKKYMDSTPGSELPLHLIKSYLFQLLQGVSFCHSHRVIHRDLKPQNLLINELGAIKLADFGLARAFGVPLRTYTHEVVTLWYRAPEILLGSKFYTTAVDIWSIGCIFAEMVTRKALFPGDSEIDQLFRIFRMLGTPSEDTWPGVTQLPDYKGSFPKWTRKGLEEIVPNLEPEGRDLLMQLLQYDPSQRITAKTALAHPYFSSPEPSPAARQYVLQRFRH

Compound Cc1c(C(=O)N2CCOc3ccc(-c4ccc(N)nc4)cc3C2)ccc(S(C)(=O)=O)c1F has a concentration at 4 h [1] of 21.3 µM, an inhibition in vivo at 100 mg/kg (Mus musculus [2]) of -3% and a pIC50 [3] of less than 5.46. It also gave a remaining at 0.5 h [4] of 78%, a concentration at 1 h [5] of 28.8 µM and an AUC(0-inf) [6] of 2.51 µM·h. The Vd [7] was 1.27 L/kg, the inhibition in vivo at 100 mg/kg (Mus musculus [8]) was 92% and the pIC50 (CDK3/cyclin E) was less than 5.00. It also gave an inhibition in vivo at 100 mg/kg (Mus musculus [9]) of 88%, an Activity (Mus musculus [10]) of 2.2% and an inhibition in vivo at 100 mg/kg (Mus musculus [11]) of 10%. For the same compound, the concentration at 8 h [12] was 16.6 µM, the inhibition in vivo at 100 mg/kg (Mus musculus [13]) was -49% and the pIC50 [14] was less than 5.46. It also gave an inhibition in vivo at 100 mg/kg (Mus musculus [15]) of -12%, an inhibition in vivo at 100 mg/kg (Mus musculus [16]) of 84% and an inhibition in vivo at 100 mg/kg (Mus musculus [17]) of 87%. For the same compound, the Tmax [18] was 30 min, the inhibition in vivo at 100 mg/kg (Mus musculus [19]) was 85% and the AUC(0-inf) [20] was 1.31 µM·h. For the same compound, the pIC50 [21] was less than 5.46, the inhibition in vivo at 100 mg/kg (Mus musculus [22]) was -3% and the pIC50 [23] was less than 5.46. The inhibition in vivo at 100 mg/kg (Mus musculus [24]) was 81% and the inhibition in vivo at 100 mg/kg (Mus musculus [25]) was 2%.

From ChEMBL document CHEMBL2331117 (J Med Chem, 2013)
